Laboratory results taken from ChEMBL document CHEMBL1909615, “Design, synthesis and antibacterial activity of fluoroquinolones containing bulky arenesulfonyl fragment: 2D-QSAR and docking study” (2011).
Values after ≈ are worked out from the molar mass of the structure shown.

Assays:
Type in all cases: functional
Bacillus subtilis = experiment: Antibacterial activity against Bacillus subtilis ATCC 10400 after 18 hrs by EUCAST broth dilution method; settings: for MIC: Bacillus subtilis, ATCC 10400, 18 h
Staphylococcus aureus = experiment: Antibacterial activity against Staphylococcus aureus ATCC 29213 after 18 hrs by EUCAST broth dilution method; settings: for MIC: Staphylococcus aureus, ATCC 29213, 18 h
Summary of the method: (§1)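 Broth microdilution in Mueller-Hinton broth per CLSI. Compounds dissolved in DMSO at 5120 µg/mL, diluted tenfold in MHB to 512 µg/mL, then twofold serially across 12 wells down to 0.25 µg/mL. Strains grown in tryptone soy broth; 5 µL inoculum (10^4-10^5 CFU/mL) added per well. Incubated 35 °C, 18 h. MIC read manually as the lowest concentration preventing visible growth.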

Escherichia coli = experiment: Antibacterial activity against Escherichia coli ATCC 25922 after 18 hrs by EUCAST broth dilution method; settings: ATCC 25922, 18 h; summary of the method: as §1
Pseudomonas aeruginosa = experiment: Antibacterial activity against Pseudomonas aeruginosa ATCC 27853 after 18 hrs by EUCAST broth dilution method; settings: for MIC: Pseudomonas aeruginosa, ATCC 27853, 18 h; summary of the method: as §1

SMILES | log(1/MIC), MIC in mM (Bacillus subtilis) | MIC (Bacillus subtilis) [µM] | log(1/MIC), MIC in mM (Staphylococcus aureus) | MIC (Staphylococcus aureus) [µM] | MIC (Escherichia coli) [µM] | log(1/MIC), MIC in mM (Pseudomonas aeruginosa) | MIC (Pseudomonas aeruginosa) [µM]
O=C(O)c1cn(C2CC2)c2cc(N3CCN(S(=O)(=O)c4ccc5ccccc5c4)CC3)c(F)cc2c1=O | 2.72 | 1.92 (≈ 1 µg/mL) | 2.72 | 1.92 (≈ 1 µg/mL) | 123 (≈ 64.2 µg/mL) | 0.61 | 245 (≈ 128 µg/mL)
O=C(O)c1cn(C2CC2)c2cc(N3CCN(S(=O)(=O)c4cccc5ccccc45)CC3)c(F)cc2c1=O | 3.32 | 0.479 (≈ 0.25 µg/mL) | 2.72 | 1.92 (≈ 1 µg/mL) | 61.3 (≈ 32 µg/mL) | 0.91 | 123 (≈ 64.2 µg/mL)
COc1ccc(S(=O)(=O)N2CCN(c3cc4c(cc3F)c(=O)c(C(=O)O)cn4C3CC3)CC2)c(OC)c1 | 3.33 | ≤ 0.47 | 3.33 | ≤ 0.47 | ≤ 0.47 | 3.33 | 0.47 (≈ 0.25 µg/mL)
COc1ccc(S(=O)(=O)N2CCN(c3cc4c(cc3F)c(=O)c(C(=O)O)cn4C3CC3)CC2)cc1OC | 3.33 | 0.47 (≈ 0.25 µg/mL) | 3.33 | ≤ 0.47 | ≤ 0.47 | 2.42 | 3.76 (≈ 2 µg/mL)
O=C(O)c1cn(C2CC2)c2cc(N3CCN(S(=O)(=O)c4ccc(F)cc4F)CC3)c(F)cc2c1=O | 3.31 | 0.493 (≈ 0.25 µg/mL) | 2.41 | 3.94 (≈ 2 µg/mL) | 7.88 (≈ 4 µg/mL) | 1.2 | 63 (≈ 32 µg/mL)
O=C(O)c1cn(C2CC2)c2cc(N3CCN(S(=O)(=O)c4ccc(Cl)c(Cl)c4)CC3)c(F)cc2c1=O | 3.33 | ≤ 0.463 | 3.33 | ≤ 0.463 | ≤ 0.463 | 2.73 | 1.85 (≈ 1 µg/mL)
O=C(O)c1cn(C2CC2)c2cc(N3CCN(S(=O)(=O)c4c(Cl)cc(Cl)cc4Cl)CC3)c(F)cc2c1=O | 3.36 | 0.435 (≈ 0.25 µg/mL) | 2.76 | 1.74 (≈ 1 µg/mL) | 111 (≈ 63.8 µg/mL) | 0.95 | 111 (≈ 63.8 µg/mL)
CCn1cc(C(=O)O)c(=O)c2cc(F)c(N3CCN(S(=O)(=O)c4c(C)cc(C)cc4C)CC3)cc21 | 2.09 | 7.98 (≈ 4 µg/mL) | 2.09 | 7.98 (≈ 4 µg/mL) | 32 (≈ 16.1 µg/mL) | 1.19 | 64 (≈ 32.1 µg/mL)
Cc1cc(C)c(S(=O)(=O)N2CCN(c3cc4c(cc3F)c(=O)c(C(=O)O)cn4C3CC3)CC2)c(C)c1 | 1.51 | 31 (≈ 15.9 µg/mL) | 1.21 | 62 (≈ 31.8 µg/mL) | 62 (≈ 31.8 µg/mL) | 0.9 | 125 (≈ 64.2 µg/mL)
CCn1cc(C(=O)O)c(=O)c2cc(F)c(N3CCN(S(=O)(=O)c4c(C(C)C)cc(C(C)C)cc4C(C)C)CC3)cc21 | 1.26 | 55 (≈ 32.2 µg/mL) | 1.26 | 55 (≈ 32.2 µg/mL) | 55 (≈ 32.2 µg/mL) | 0.96 | 109 (≈ 63.8 µg/mL)
CC(C)c1cc(C(C)C)c(S(=O)(=O)N2CCN(c3cc4c(cc3F)c(=O)c(C(=O)O)cn4C3CC3)CC2)c(C(C)C)c1 | 0.97 | 107 (≈ 64 µg/mL) | 0.67 | 214 (≈ 128 µg/mL) | 3.35 (≈ 2 µg/mL) | 0.37 | ≥ 428
CCn1cc(C(=O)O)c(=O)c2cc(F)c(N3CCN(S(=O)(=O)c4c(C)c(C)c(C)c(C)c4C)CC3)cc21 | 0.62 | 242 (≈ 128 µg/mL) | 0.62 | 242 (≈ 128 µg/mL) | 242 (≈ 128 µg/mL) | 0.62 | 242 (≈ 128 µg/mL)
Cc1c(C)c(C)c(S(=O)(=O)N2CCN(c3cc4c(cc3F)c(=O)c(C(=O)O)cn4C3CC3)CC2)c(C)c1C | 0.63 | 236 (≈ 128 µg/mL) | 0.33 | ≥ 473 | ≥ 473 | 0.33 | ≥ 473
O=C(O)c1cn(C2CC2)c2cc(N3CCNCC3)c(F)cc2c1=O [CIPROFLOXACIN] | 3.12 | ≤ 0.758 | 3.12 | ≤ 0.758 | ≤ 0.758 | 3.12 | 0.758 (≈ 0.251 µg/mL)

Next, values leading:

log(1/MIC), MIC in mM (Bacillus subtilis) | MIC (Bacillus subtilis) [µM] | log(1/MIC), MIC in mM (Staphylococcus aureus) | MIC (Staphylococcus aureus) [µM] | MIC (Escherichia coli) [µM] | log(1/MIC), MIC in mM (Pseudomonas aeruginosa) | MIC (Pseudomonas aeruginosa) [µM] | SMILES
3.01 | 0.981 (≈ 0.5 µg/mL) | 2.71 | 1.96 (≈ 0.999 µg/mL) | 251 (≈ 128 µg/mL) | 0.9 | 126 (≈ 64.2 µg/mL) | CCn1cc(C(=O)O)c(=O)c2cc(F)c(N3CCN(S(=O)(=O)c4ccc5ccccc5c4)CC3)cc21
3.01 | 0.981 (≈ 0.5 µg/mL) | 2.71 | 1.96 (≈ 0.999 µg/mL) | 251 (≈ 128 µg/mL) | 0.6 | 251 (≈ 128 µg/mL) | CCn1cc(C(=O)O)c(=O)c2cc(F)c(N3CCN(S(=O)(=O)c4cccc5ccccc45)CC3)cc21
3.32 | 0.481 (≈ 0.25 µg/mL) | 3.32 | 0.481 (≈ 0.25 µg/mL) | ≤ 0.481 | 2.14 | 3.85 (≈ 2 µg/mL) | CCn1cc(C(=O)O)c(=O)c2cc(F)c(N3CCN(S(=O)(=O)c4ccc(OC)cc4OC)CC3)cc21
3.02 | 0.962 (≈ 0.5 µg/mL) | 3.02 | 0.962 (≈ 0.5 µg/mL) | ≤ 0.481 | 2.14 | 3.85 (≈ 2 µg/mL) | CCn1cc(C(=O)O)c(=O)c2cc(F)c(N3CCN(S(=O)(=O)c4ccc(OC)c(OC)c4)CC3)cc21
2.39 | 4.04 (≈ 2 µg/mL) | 2.09 | 8.07 (≈ 4 µg/mL) | 8.07 (≈ 4 µg/mL) | 0.89 | 129 (≈ 63.9 µg/mL) | CCn1cc(C(=O)O)c(=O)c2cc(F)c(N3CCN(S(=O)(=O)c4ccc(F)cc4F)CC3)cc21
3.33 | 0.473 (≈ 0.25 µg/mL) | 3.33 | ≤ 0.473 | ≤ 0.473 | 2.86 | 1.39 (≈ 0.734 µg/mL) | CCn1cc(C(=O)O)c(=O)c2cc(F)c(N3CCN(S(=O)(=O)c4ccc(Cl)cc4Cl)CC3)cc21
3.33 | ≤ 0.463 | 3.33 | ≤ 0.463 | ≤ 0.463 | 2.73 | 1.85 (≈ 1 µg/mL) | O=C(O)c1cn(C2CC2)c2cc(N3CCN(S(=O)(=O)c4ccc(Cl)cc4Cl)CC3)c(F)cc2c1=O
3.33 | ≤ 0.473 | 3.33 | ≤ 0.473 | ≤ 0.473 | 2.72 | 1.89 (≈ 0.999 µg/mL) | CCn1cc(C(=O)O)c(=O)c2cc(F)c(N3CCN(S(=O)(=O)c4ccc(Cl)c(Cl)c4)CC3)cc21
3.35 | 0.444 (≈ 0.25 µg/mL) | 2.75 | 1.78 (≈ 1 µg/mL) | ≥ 455 | 0.34 | ≥ 455 | CCn1cc(C(=O)O)c(=O)c2cc(F)c(N3CCN(S(=O)(=O)c4c(Cl)cc(Cl)cc4Cl)CC3)cc21
